Reference: ChEMBL document CHEMBL1212858, “New bioactive halenaquinone derivatives from South Pacific marine sponges of the genus Xestospongia” (Bioorg Med Chem, 2010)
Counter-ions that a name gives are not always drawn.

Assays:
Plasmodium falciparum [1] = assay: Antiplasmodial activity against chloroquine-sensitive Plasmodium falciparum 3D7 after 48 hrs; assay type: functional, organism-based; details: 3D7, 48 h
Outline: (§1)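 Ring-stage P. falciparum cultures synchronised by magnetic purification plus D-sorbitol lysis. Compounds from a 10 mg/mL DMSO mother solution were serially diluted in culture medium and incubated 48 h with parasitised erythrocytes (2% haematocrit, 1% parasitaemia). Growth was followed by 3H-hypoxanthine incorporation (9.25 kBq/well). IC50 was read graphically from inhibition–concentration plots. Triplicates, three independent experiments; chloroquine as positive control.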

Vero = assay: Cytotoxicity against african green monkey Vero cells assessed as inhibition of [3H]hypoxanthine incorporation after 48 hrs; assay type: cell-based; details: Chlorocebus sabaeus
Outline: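 VERO cells (10^5 cells/well) exposed 48 h to serial dilutions in culture medium of a 10 mg/mL DMSO mother solution; growth inhibition by 3H-hypoxanthine incorporation (9.25 kBq/well). Highest concentration tested 20 µg/mL. IC50 read graphically from inhibition-versus-concentration plots; triplicates on three independent occasions, mean ± SEM (n = 3). Doxorubicin positive control.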

Phospholipase A2 = biological target: T1, Phospholipase A2 (Apis mellifera, UniProt P00630); assay: Inhibition of bee venom phospholipase A2 after 5 mins by spectrophotometric analysis
T1 sequence (P00630 whole entry): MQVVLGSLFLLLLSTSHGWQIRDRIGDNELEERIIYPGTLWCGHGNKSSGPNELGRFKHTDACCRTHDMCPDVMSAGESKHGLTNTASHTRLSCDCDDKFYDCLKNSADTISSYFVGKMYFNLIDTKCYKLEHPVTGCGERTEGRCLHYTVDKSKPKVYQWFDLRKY
Outline: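 Colorimetric assay with Apis mellifera venom PLA2, added as 2 µL of a 1 mg/mL […]. Test material in DMSO was preincubated with the enzyme for 1 h at 25 °C. Substrate solution was then added: L-α-phosphatidylcholine 3.5 mM, phenol red 0.055 mM, NaCl 100 mM, CaCl2 10 mM, Triton 7 mM, pH 7.6. Absorbance at 550 nm was read at 0 and 5 min, in duplicate. Manoalide as positive control.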

[2] = biological target: Protein farnesyltransferase (Homo sapiens, UniProt P49354+P49356); assay: Inhibition of human FTase after 15 mins by fluorimetric analysis; assay type: protein-complex assay
Outline: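 Partially purified human FTase (1.5 mg/mL, 5 µL per 1 mL peptide solution) with dansyl-GCVLS peptide in Tris/HCl pH 7.5 buffer with DTT, MgCl2, ZnCl2 and 0.18% octyl-D-glucopyranoside in place of CHAPS. Inhibitors added from DMSO; started with farnesyl pyrophosphate (10 µM stock). Fluorescence (ex 340/em 486 nm) read 15 min at 30 °C; duplicates, run twice.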

[3] = Inhibition of Saccharomyces cerevisiae FTase after 15 mins by fluorimetric analysis
Outline: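 Partially purified recombinant yeast FTase (2.2 mg/mL, 0.1 mL per 7.0 mL peptide solution) with dansyl-GCVLS peptide in 53 mM Tris/HCl pH 7.5, 5.8 mM DTT, 6 mM MgCl2, 12 µM ZnCl2, 0.09% CHAPS. Inhibitors added from DMSO; started with farnesyl pyrophosphate (10 µM stock). Fluorescence (ex 340/em 486 nm) followed 15 min at 30 °C; duplicates, run twice.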

Plasmodium falciparum [4] = assay: Antiplasmodial activity against chloroquine-resistant Plasmodium falciparum FcB1 after 48 hrs; assay type: functional, organism-based; details: FcB1/Columbia; outline: as §1
[5] = Selectivity ratio of IC50 for african green monkey (Cercopithecus aethiops) Vero cells to IC50 for chloroquine-resistant Plasmodium falciparum FcB1; assay type: ADME, cell-based; details: read-out: Ratio IC50
Outline: (§2)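 Compounds were serially diluted from a 10 mg/mL DMSO stock into medium and added to VERO cells (10^5 cells/well) or to synchronised ring-stage P. falciparum (2% haematocrit, 1% parasitaemia). Read-out was 3H-hypoxanthine incorporation, with IC50 read graphically. Triplicates, three independent times; doxorubicin and chloroquine as controls.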

[6] = Selectivity ratio of IC50 for african green monkey (Cercopithecus aethiops) Vero cells to IC50 for chloroquine-sensitive Plasmodium falciparum 3D7; assay type: ADME, cell-based; details: read-out: Ratio IC50; outline: as §2

SMILES | IC50 (Plasmodium falciparum [1]) | IC50 (Vero) | IC50 (Phospholipase A2) | IC50 [2] | IC50 [3] | IC50 (Plasmodium falciparum [4]) | selectivity ratio [5] | selectivity ratio [6]
C[C@@]12CCC(=O)c3coc(c31)C(=O)c1cc3c(cc12)C(=O)C1=C(C3=O)S(=O)(=O)CCN1 [3-KETOADOCIAQUINONE A] | 1.67 µM | > 45 µM | 140 µM | 4.19 µM | 1.48 µM | 1.08 µM | 5 | 5
C[C@@]12CCC(=O)c3coc(c31)C(=O)c1cc3c(cc12)C(=O)C1=C(NCCS1(=O)=O)C3=O [3-KETOADOCIAQUINONE B] | 4.12 µM | > 45 µM | 105 µM | 9.27 µM | 3.75 µM | 3.89 µM | 5 | 5
COc1cccc2c1C(=O)c1c(O)c3c(c(O)c1C2=O)C[C@@](O)(C(=O)CO)C[C@@H]3O[C@H]1C[C@H](N)[C@H](O)[C@H](C)O1 [DOXORUBICIN] |  | 5.12 µM |  |  |  |  |  | 
C[C@@]12CCC(=O)c3coc(c31)C(=O)c1cc3c(O)ccc(OS(=O)(=O)O)c3cc12 [HALENAQUINOL SULFATE SODIUM] | > 24 µM | > 48 µM | 1000 µM | 21.5 µM | 16.1 µM | > 24 µM |  | 
C[C@@]12CCC(=O)c3coc(c31)C(=O)c1cc3c(cc12)C(=O)C=CC3=O [HELENAQUINONE] | > 30 µM | > 60 µM | 3.7 µM | 0.93 µM | 1.57 µM | > 30 µM |  | 
CC1=C(CC/C(C)=C/CCC2=CC[C@H](C3=CC(=O)O[C@H]3O)O[C@H]2O)C(C)(C)CCC1 [MANOALIDE] |  |  | 0.5 µM |  |  |  |  | 
CC1=CCCC2(C)C1=C(O)C(=O)c1cc3c(cc12)C(=O)C=CC3=O (stereo unspecified) [ORHALQUINONE] | 10.9 µM | > 62 µM | 1570 µM | 0.41 µM | 0.4 µM | 9.22 µM | 5 | 5
C[C@@]12CC[C@H](O)[C@@H]3COC(=C31)C(=O)c1cc3c(cc12)C(=O)CC[C@@H]3O [TETRAHYDROHALENAQUINONE A] | > 29 µM | > 58 µM | 600 µM | > 30 µM | > 30 µM | > 29 µM |  | 
C[C@@]12CC[C@H](O)[C@@H]3COC(=C31)C(=O)c1cc3c(cc12)C(O)CCC3=O (stereo partly specified) [XESTOSAPROL A] | > 29 µM | > 58 µM | 1000 µM | > 30 µM | > 30 µM | > 29 µM |  | 
CO[C@]12OC(O)C3=C1[C@@](C)(CCC3=O)c1cc3c(OS(=O)(=O)O)ccc(O)c3cc1C2=O (stereo partly specified) [XESTOSAPROL C METHYLACETAL] | > 21 µM | > 42 µM | 570 µM | 4.34 µM | 6.71 µM | > 21 µM |  | 
